Results from ChEMBL document CHEMBL2163192, “N,N-Dimethyl-[9-(arylsulfonyl)-2,3,4,9-tetrahydro-1H-carbazol-3-yl]amines as novel, potent and selective 5-HT₆ receptor antagonists” (Bioorg Med Chem Lett, 2012).
pIC50, pKi: −log10 of the molar value. Values belong to the compound of their own block, whether it stands above or below them. Active and inactive are the calls of the source. The rule behind the calls is not given here.

Assays:
[1] = target: T1, 5-hydroxytryptamine receptor 6 (Homo sapiens, UniProt P50406); experiment: Displacement of [3H]LSD from human cloned 5-HT6 receptor expressed in HeLa cells after 1 hr by scintillation counter; assay type: cell-based
[2] = Half life in Wistar rat at 10 mg/kg, iv; assay type: ADME, organism-based; parameters: dose 10 mg/kg, route intravenous; settings: in vivo
Outline: (§1)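 Fasted male Wistar rats, n=3, single 10 mg/kg intravenous dose in water for injection (2 mL/kg); plasma concentration–time profile used for Cmax, AUC, half-life, Vd and clearance.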

[3] = target: T2, 5-hydroxytryptamine receptor 1A (Homo sapiens) (UniProt P08908); experiment: Inhibition of 5-HT1A receptor at 1 uM
T2 sequence (whole entry): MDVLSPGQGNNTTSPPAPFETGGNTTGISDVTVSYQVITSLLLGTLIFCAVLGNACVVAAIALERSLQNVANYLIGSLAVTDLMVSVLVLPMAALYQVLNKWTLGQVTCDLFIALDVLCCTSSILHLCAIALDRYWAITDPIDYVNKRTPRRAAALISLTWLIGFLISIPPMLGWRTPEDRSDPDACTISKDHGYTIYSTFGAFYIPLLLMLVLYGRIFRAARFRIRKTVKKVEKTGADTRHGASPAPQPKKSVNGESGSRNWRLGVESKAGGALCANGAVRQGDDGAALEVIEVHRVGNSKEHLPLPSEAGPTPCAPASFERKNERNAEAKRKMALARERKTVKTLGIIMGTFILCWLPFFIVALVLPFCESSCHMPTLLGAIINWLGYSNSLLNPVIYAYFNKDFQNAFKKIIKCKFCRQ
Outline: (§2)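 In-house selectivity panel of related receptors and transporters; each compound tested at 1 μM and 10 μM; percent inhibition determined in duplicate and the mean of the two reported.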

[4] = AUC in Wistar rat at 10 mg/kg, po; assay type: ADME, organism-based; parameters: dose 10 mg/kg, route oral; settings: plasma
Outline: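 Fasted male Wistar rats (n = 3) received a single oral dose of 10 mg/kg in water for injection. AUC is given in ng.hr/mL as part of a pharmacokinetic profile that also includes Cmax, t1/2, Vd and clearance, and uses an i.v. 10 mg/kg arm to derive oral bioavailability.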

[5] = AUC in Wistar rat at 10 mg/kg, iv; assay type: ADME, organism-based; parameters: dose 10 mg/kg, route intravenous; settings: plasma; outline: as §1
[6] = Cmax in Wistar rat at 10 mg/kg, iv; assay type: ADME, organism-based; parameters: dose 10 mg/kg, route intravenous; settings: in vivo; outline: as §1
[7] = Cmax in Wistar rat at 10 mg/kg, po; assay type: ADME, organism-based; parameters: dose 10 mg/kg, route oral; settings: in vivo
Outline: (§3)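 Fasted male Wistar rats, n=3, given 10 mg/kg orally in water for injection (10 mL/kg); plasma Cmax, half-life, Vd and clearance derived, with bioavailability from comparison against the 10 mg/kg iv arm.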

[8] = Ratio of drug level in brain to plasma in Wistar rat at 10 mg/kg, po; assay type: ADME, organism-based; parameters: dose 10 mg/kg, route oral; settings: read-out: BPR
[9] = system: Rattus norvegicus; experiment: Cognitive enhancing effect in Wistar rat assessed as increase in time send on novel object at 1 to 10 mg/kg, po after 60 mins by novel object recognition test; assay type: functional, organism-based
Outline: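 Novel object recognition in rats with 24-h delay procedure; 1, 3 and 10 mg/kg given orally in water for injection (2 mL/kg) 60 min before test; time exploring novel versus familiar object compared by paired t test, n = 8–10/group.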

[10] = target: Sodium-dependent serotonin transporter (Homo sapiens) (UniProt P31645); experiment: Inhibition of SERT at 1 uM; outline: as §2
[11] = Drug metabolism in rat liver microsomes; assay type: ADME, Microsome; settings: read-out: Drug metabolism
[12] = target: Histamine H4 receptor (Homo sapiens) (UniProt Q9H3N8); experiment: Inhibition of histamine H4 receptor at 1 uM; outline: as §2
[13] = target: CYP2C19 (Homo sapiens, UniProt P33261); experiment: Inhibition of human CYP2C19 at 3 uM; assay type: ADME
Outline: (§4)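 Isoform-selective inhibition assays using heterologously expressed human CYP enzymes; compounds tested at 3 μM; percent inhibition reported.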

[14] = Clearance in Wistar rat at 10 mg/kg, iv; assay type: ADME, organism-based; parameters: dose 10 mg/kg, route intravenous; settings: in vivo; outline: as §1
[15] = target: D(2) dopamine receptor (Homo sapiens) (UniProt P14416); experiment: Inhibition of dopamine D2 receptor at 1 uM; outline: as §2
[16] = target: CYP2D6 (Homo sapiens, UniProt P10635); experiment: Inhibition of human CYP2D6 at 3 uM; assay type: ADME; outline: as §4
[17] = target: 5-hydroxytryptamine receptor 2A (Homo sapiens) (UniProt P28223); experiment: Inhibition of 5-HT2A receptor at 1 uM; outline: as §2
[18] = target: 5-hydroxytryptamine receptor 2A (Homo sapiens) (UniProt P28223); experiment: Inhibition of 5-HT2A receptor at 10 uM; outline: as §2
[19] = target: Sodium-dependent dopamine transporter (Homo sapiens) (UniProt Q01959); experiment: Inhibition of DAT at 1 uM; outline: as §2
[20] = target: CYP3A4 (Homo sapiens, UniProt P08684); experiment: Inhibition of human CYP3A4 at 3 uM; assay type: ADME; outline: as §4
[21] = target: Sodium-dependent dopamine transporter (Homo sapiens) (UniProt Q01959); experiment: Inhibition of DAT at 10 uM; outline: as §2
[22] = target: T3, Alpha-1B adrenergic receptor (Homo sapiens) (UniProt P35368); experiment: Inhibition of alpha1B adrenergic receptor at 10 uM; outline: as §2
T3 sequence (whole entry): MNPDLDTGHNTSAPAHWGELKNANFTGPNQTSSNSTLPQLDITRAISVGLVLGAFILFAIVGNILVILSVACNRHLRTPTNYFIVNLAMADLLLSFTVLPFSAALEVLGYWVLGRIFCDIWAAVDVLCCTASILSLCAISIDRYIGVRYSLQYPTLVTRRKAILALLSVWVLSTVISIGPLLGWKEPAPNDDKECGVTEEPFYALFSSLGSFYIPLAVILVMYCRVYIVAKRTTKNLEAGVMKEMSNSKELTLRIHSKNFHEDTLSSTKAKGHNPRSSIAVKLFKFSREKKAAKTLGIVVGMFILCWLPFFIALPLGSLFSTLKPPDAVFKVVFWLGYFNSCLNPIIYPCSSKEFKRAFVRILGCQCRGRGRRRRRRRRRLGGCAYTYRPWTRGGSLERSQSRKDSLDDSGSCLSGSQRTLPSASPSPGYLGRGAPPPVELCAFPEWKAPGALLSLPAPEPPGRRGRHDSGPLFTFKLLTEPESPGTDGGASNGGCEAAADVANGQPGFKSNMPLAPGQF

[23] = Drug metabolism in human liver microsomes; assay type: ADME, Microsome; settings: read-out: Drug metabolism
[24] = Half life in Wistar rat at 10 mg/kg, po; assay type: ADME, organism-based; parameters: dose 10 mg/kg, route oral; settings: in vivo; outline: as §3
[25] = target: Sodium-dependent serotonin transporter (Homo sapiens) (UniProt P31645); experiment: Inhibition of SERT at 10 uM; outline: as §2
[26] = target: D(2) dopamine receptor (Homo sapiens) (UniProt P14416); experiment: Inhibition of dopamine D2 receptor at 10 uM; outline: as §2
[27] = Volume of distribution in Wistar rat at 10 mg/kg, iv; assay type: ADME, organism-based; parameters: dose 10 mg/kg, route intravenous; settings: in vivo; outline: as §1
[28] = target: Histamine H3 receptor (Homo sapiens) (UniProt Q9Y5N1); experiment: Inhibition of histamine H3 receptor at 1 uM; outline: as §2
[29] = target: T1, 5-hydroxytryptamine receptor 6; experiment: Antagonist activity at human recombinant 5-HT6 receptor expressed in CHO cells assessed as inhibition of 5-HT-stimulated cAMP accumulation after 4 hrs by luciferase reporter gene assay; assay type: functional, cell-based
Outline: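 Cell-based, non-radioactive reporter gene assay measuring antagonism of 5-HT-stimulated cAMP formation at human 5-HT6 receptor; IC50 and Kb values determined in duplicate.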

[30] = system: Rattus norvegicus; experiment: Volume of distribution in Wistar rat at 10 mg/kg, po; assay type: ADME, organism-based; parameters: dose 10 mg/kg, route oral; settings: in vivo; outline: as §3
[31] = target: Histamine H4 receptor (Homo sapiens) (UniProt Q9H3N8); experiment: Inhibition of histamine H4 receptor at 10 uM; outline: as §2
[32] = target: T3, Alpha-1B adrenergic receptor (Homo sapiens); experiment: Inhibition of alpha1B adrenergic receptor at 1 uM; outline: as §2
[33] = target: Histamine H3 receptor (Homo sapiens) (UniProt Q9Y5N1); experiment: Inhibition of histamine H3 receptor at 10 uM; outline: as §2
[34] = target: T2, 5-hydroxytryptamine receptor 1A (Homo sapiens); experiment: Inhibition of 5-HT1A receptor at 10 uM; outline: as §2
[35] = Clearance in Wistar rat at 10 mg/kg, po; assay type: ADME, organism-based; parameters: dose 10 mg/kg, route oral; settings: in vivo; outline: as §3
[36] = Oral bioavailability in Wistar rat at 10 mg/kg; assay type: ADME, organism-based; settings: in vivo; outline: as §3

T1 sequence (P50406 whole entry): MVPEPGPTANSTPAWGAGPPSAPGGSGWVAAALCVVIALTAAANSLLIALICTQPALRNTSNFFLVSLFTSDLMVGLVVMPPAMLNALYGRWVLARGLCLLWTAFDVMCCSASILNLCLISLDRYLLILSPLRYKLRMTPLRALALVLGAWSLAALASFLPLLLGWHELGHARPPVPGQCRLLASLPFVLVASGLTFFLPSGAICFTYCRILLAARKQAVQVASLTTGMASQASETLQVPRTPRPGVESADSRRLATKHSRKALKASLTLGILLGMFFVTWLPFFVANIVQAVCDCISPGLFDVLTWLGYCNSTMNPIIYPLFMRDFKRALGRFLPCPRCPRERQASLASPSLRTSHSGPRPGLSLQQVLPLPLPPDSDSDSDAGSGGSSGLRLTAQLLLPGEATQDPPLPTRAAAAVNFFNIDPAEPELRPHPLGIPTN
Sequence of Sodium-dependent dopamine transporter (Homo sapiens) (Q01959 whole entry): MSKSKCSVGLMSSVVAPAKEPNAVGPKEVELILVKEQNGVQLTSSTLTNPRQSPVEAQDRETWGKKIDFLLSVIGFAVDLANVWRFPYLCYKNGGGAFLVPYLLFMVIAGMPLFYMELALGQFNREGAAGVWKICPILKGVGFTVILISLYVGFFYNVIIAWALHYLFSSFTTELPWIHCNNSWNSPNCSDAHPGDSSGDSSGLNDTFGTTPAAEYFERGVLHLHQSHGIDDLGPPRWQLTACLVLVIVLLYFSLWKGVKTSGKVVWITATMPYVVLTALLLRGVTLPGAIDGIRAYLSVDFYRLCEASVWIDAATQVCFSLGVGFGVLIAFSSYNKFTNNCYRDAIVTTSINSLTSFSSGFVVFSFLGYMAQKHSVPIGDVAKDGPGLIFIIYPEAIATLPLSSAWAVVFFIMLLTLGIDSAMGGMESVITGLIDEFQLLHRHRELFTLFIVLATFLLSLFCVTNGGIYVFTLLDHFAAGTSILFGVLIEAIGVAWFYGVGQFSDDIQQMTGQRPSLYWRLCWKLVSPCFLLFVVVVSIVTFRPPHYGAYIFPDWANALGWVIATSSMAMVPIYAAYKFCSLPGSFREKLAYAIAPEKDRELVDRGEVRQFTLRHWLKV
Sequence of 5-hydroxytryptamine receptor 2A (Homo sapiens) (P28223 whole entry): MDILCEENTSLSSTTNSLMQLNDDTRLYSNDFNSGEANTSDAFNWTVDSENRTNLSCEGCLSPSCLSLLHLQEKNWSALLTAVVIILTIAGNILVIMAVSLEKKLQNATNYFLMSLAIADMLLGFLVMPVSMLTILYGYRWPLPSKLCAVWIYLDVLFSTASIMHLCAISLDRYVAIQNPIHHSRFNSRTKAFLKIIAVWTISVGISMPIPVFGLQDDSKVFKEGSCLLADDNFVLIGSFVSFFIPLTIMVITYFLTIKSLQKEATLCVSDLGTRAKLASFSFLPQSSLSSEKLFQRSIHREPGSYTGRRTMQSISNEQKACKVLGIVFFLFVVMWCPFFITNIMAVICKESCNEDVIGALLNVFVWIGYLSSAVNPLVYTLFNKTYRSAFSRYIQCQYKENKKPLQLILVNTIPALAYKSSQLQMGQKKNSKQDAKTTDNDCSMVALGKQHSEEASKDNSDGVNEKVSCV
Sequence of Sodium-dependent serotonin transporter (Homo sapiens) (P31645 whole entry, looked up): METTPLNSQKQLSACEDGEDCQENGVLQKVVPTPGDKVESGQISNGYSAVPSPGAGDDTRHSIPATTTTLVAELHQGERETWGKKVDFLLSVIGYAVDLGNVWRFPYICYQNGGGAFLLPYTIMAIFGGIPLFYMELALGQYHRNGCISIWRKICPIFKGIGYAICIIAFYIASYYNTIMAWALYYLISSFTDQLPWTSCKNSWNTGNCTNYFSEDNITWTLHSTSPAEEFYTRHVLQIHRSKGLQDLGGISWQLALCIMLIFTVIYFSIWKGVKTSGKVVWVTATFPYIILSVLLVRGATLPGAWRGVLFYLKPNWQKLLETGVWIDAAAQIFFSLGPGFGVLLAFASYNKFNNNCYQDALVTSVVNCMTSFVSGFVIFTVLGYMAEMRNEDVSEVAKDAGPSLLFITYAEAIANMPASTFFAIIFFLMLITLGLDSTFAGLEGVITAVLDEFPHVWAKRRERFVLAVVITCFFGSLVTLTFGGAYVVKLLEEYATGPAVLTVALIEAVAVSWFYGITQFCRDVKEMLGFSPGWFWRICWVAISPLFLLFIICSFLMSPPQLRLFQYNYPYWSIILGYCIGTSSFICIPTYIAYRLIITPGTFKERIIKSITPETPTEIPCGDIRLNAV
Sequence of Histamine H3 receptor (Homo sapiens) (Q9Y5N1 whole entry): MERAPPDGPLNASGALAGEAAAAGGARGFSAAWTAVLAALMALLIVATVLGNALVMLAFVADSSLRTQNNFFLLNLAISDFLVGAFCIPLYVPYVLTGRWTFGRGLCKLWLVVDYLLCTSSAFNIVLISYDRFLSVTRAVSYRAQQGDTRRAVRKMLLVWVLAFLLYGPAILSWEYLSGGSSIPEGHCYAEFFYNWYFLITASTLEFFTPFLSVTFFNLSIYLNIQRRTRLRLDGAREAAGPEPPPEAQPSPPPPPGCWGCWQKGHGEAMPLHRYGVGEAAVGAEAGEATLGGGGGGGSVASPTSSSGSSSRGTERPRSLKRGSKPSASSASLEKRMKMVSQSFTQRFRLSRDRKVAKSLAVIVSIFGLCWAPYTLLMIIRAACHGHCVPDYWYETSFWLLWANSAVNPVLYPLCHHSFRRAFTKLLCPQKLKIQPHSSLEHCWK
Sequence of D(2) dopamine receptor (Homo sapiens) (P14416 whole entry): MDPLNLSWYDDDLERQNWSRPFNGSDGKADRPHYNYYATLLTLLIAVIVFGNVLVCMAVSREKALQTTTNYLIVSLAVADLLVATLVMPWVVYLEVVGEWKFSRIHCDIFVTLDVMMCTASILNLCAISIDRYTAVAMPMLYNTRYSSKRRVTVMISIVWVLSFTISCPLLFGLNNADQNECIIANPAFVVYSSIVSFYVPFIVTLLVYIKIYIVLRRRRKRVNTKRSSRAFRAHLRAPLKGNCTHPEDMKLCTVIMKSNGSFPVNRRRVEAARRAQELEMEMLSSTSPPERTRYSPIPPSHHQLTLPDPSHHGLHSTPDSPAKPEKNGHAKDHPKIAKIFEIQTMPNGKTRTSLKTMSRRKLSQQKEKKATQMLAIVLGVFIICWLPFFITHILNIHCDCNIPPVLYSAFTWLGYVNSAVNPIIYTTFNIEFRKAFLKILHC
Sequence of CYP3A4 (P08684 whole entry): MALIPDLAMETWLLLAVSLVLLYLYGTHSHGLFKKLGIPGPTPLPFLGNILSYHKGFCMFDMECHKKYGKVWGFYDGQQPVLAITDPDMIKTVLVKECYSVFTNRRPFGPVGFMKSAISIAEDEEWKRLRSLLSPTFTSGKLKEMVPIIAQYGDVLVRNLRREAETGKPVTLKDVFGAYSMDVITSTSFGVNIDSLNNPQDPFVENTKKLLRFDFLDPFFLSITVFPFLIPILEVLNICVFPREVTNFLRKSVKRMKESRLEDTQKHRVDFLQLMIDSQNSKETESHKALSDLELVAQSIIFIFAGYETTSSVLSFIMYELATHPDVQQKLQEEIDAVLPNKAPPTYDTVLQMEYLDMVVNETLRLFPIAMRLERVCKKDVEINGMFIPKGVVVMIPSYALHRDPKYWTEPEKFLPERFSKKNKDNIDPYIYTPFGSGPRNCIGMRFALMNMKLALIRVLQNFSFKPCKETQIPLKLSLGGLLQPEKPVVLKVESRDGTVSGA
Sequence of CYP2D6 (P10635 whole entry): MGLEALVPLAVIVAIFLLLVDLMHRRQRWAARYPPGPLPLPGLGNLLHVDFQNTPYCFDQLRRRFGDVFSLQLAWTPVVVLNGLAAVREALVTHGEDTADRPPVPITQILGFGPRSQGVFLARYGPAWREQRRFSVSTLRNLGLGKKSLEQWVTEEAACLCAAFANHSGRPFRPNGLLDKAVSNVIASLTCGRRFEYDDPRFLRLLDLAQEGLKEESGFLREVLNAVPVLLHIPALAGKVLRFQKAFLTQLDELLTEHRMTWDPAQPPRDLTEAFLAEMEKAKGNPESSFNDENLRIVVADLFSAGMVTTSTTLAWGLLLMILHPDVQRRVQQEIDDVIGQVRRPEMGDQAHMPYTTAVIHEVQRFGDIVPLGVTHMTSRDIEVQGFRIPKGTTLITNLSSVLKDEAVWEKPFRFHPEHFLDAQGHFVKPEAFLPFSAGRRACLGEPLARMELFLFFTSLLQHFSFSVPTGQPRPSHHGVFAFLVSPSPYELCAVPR
Sequence of CYP2C19 (P33261 whole entry, canonical isoform): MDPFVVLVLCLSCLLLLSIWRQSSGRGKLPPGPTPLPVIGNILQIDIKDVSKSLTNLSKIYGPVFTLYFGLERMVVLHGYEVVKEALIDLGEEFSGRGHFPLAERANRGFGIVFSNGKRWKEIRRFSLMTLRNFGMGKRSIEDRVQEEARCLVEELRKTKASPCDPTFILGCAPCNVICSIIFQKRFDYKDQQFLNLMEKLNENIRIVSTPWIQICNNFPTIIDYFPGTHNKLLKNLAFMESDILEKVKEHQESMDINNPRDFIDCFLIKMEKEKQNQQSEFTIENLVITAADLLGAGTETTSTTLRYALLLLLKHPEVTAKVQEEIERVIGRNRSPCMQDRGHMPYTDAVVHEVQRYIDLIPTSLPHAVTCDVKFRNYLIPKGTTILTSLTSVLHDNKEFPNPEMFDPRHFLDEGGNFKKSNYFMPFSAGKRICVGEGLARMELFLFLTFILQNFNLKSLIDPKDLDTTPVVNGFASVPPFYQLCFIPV

pKi [1]: 7.24
Structure (SMILES): NC1CCc2[nH]c3ccc(S(=O)(=O)c4ccccc4)cc3c2C1 (configuration not stated)

half-life [2]: 232 min | inhibition [3]: 28.3% | AUC [4]: 544 ng·h/mL | AUC [5]: 2120 ng·h/mL | Cmax [6]: 928 ng/mL | Cmax [7]: 90 ng/mL | Kp [8]: 7.6 | inhibition [10]: 2.52% | metabolised [11]: 74% | inhibition [12]: 0% | inhibition at 3 µM [13]: 50% | clearance [14]: 73.8 mL/min/kg | inhibition [15]: 11% | inhibition at 3 µM [16]: 50% | inhibition [17]: 8.15% | inhibition [18]: 46.7% | inhibition [19]: 1.48% | inhibition at 3 µM [20]: 10% | inhibition [21]: 6.23% | inhibition [22]: 5.26% | metabolised [23]: 49% | half-life [24]: 460 min | inhibition [25]: 3.35% | inhibition [26]: 51.3% | Vd [27]: 24.3 L/kg | inhibition [28]: 22.8% | pIC50 [29]: 6.34 | Kb [29]: 4.7 nM | Vd [30]: 21.95 L/kg | inhibition [31]: 13.9% | inhibition [32]: 5.21% | inhibition [33]: 32.7% | inhibition [34]: 43.1% | CL/F [35]: 331 mL/min/kg | bioavailability [36]: 26%
Structure (SMILES): COc1ccc2c(c1)c1c(n2S(=O)(=O)c2ccccc2)CCC(N(C)C)C1 (racemic)
Activity [9]: Active
